In ChEMBL document CHEMBL1150817, “Annomolin and annocherimolin, new cytotoxic annonaceous acetogenins from Annona cherimolia seeds” (J Nat Prod, 2001) one finds EC50, ED50 and LC50 data, which are given here for 3 molecules.

The structures appear in SMILES notation. Converted amounts (≈) assume the structure as drawn.

The subject of one data set is A549. The experiment in a line: Cytotoxicity against human A549 cells after 7 days by MTT assay. The settings on record: A549, 168 h, read-out: ED50 (the source's name). The format is functional. Put shortly:
(§1)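 Seven-day in vitro MTT assay run at the Purdue Cancer Center cell culture laboratory under standard protocols. Cell lines were A-549 lung carcinoma, MCF-7 breast carcinoma, HT-29 colon adenocarcinoma, A-498 kidney carcinoma, PC-3 prostate adenocarcinoma and MIA PaCa-2 pancreatic carcinoma. Adriamycin served as the positive control.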

The subject of another data set is MCF7. The experiment in a line: Cytotoxicity against human MCF7 cells after 7 days by MTT assay. In kind it is functional. Put shortly:
as §1

The nature of data set [1]: Toxicity to Artemia salina. The format is organism-based. The settings on record: in vivo. Put shortly: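 Brine shrimp lethality test (BST) on larvae, run routinely on extracts, fractions and isolated compounds during activity-directed fractionation.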
Another data set has as its system A498. The experiment in a line: Cytotoxicity against human A498 cells after 7 days by MTT assay. In kind it is functional. The following applies: for EC50: Homo sapiens, A498, 168 h, read-out: ED50 (the source's name). Put shortly: as §1
A further data set relates to HT-29. The experiment in a line: Cytotoxicity against human HT-29 cells after 7 days by MTT assay. The format is functional. Put shortly:
as §1

For another data set, the system named is PC-3. The experiment in a line: Cytotoxicity against human PC3 cells after 7 days by MTT assay. The following applies: for EC50: Homo sapiens, PC-3, 168 h, read-out: ED50 (the source's name). The format is functional. Put shortly: as §1
The test system of the next data set is MIA PaCa-2. The experiment in a line: Cytotoxicity against human MIAPaCa2 cells after 7 days by MTT assay. In kind it is functional. The following applies: for EC50: Homo sapiens, MIA PaCa-2, 168 h, read-out: ED50 (the source's name). Put shortly:
as §1

Regarding `CCCCCCCCCCCC/C=C\CC[C@@H](O)[C@H]1CC[C@H]([C@H](O)CCCC(O)CCCC[C@@H](O)CC2=C[C@H](C)OC2=O)O1` (stereo not given in full) [ANNOCHERIMOLIN], the figures for the EC50 in the data set on A549, with A498 and with PC-3 were 1.56 µg/mL (≈ 2.5 µM), 0.153 µg/mL (≈ 0.246 µM) and 1.02 µg/mL (≈ 1.64 µM), respectively. The ED50 was determined as 4.06 ×10⁻⁶ ug/ml in the data set on MCF7, 2.49 ×10⁻⁶ ug/ml in the data set with HT-29 and 1.2 ×10⁻⁵ ug/ml in the data set on MIA PaCa-2. In addition, the LC50 in data set [1] is 0.0058 µg/mL (≈ 0.00931 µM).

For the molecule `CCCCCCCCCCCCCC[C@H](O)[C@@H]1CC[C@@H](CCCCC[C@@H](O)[C@H](O)CC[C@@H](O)CC2=C[C@H](C)OC2=O)O1` [ANNOMOLIN], the EC50 in the data set with A549 was determined as 2.37 µg/mL (≈ 3.97 µM); with MIA PaCa-2, 2.18 µg/mL (≈ 3.65 µM). Further, the ED50 in the data set with MCF7 is reported as 1.15 ×10⁻⁴ ug/ml; with A498 it was 6.88 ×10⁻⁴ ug/ml; with HT-29, 8.92 ×10⁻⁵ ug/ml; with PC-3, 5.39 ×10⁻⁶ ug/ml. The same molecule displayed a median lethal concentration (LC50) in data set [1] of 0.0094 µg/mL (≈ 0.0157 µM).

In the case of `COc1cccc2c1C(=O)c1c(O)c3c(c(O)c1C2=O)C[C@@](O)(C(=O)CO)C[C@@H]3O[C@H]1C[C@H](N)[C@H](O)[C@H](C)O1` [DOXORUBICIN], the EC50 with A549 was found to be 0.00113 µg/mL (≈ 0.00208 µM); in the data set with MCF7 (Homo sapiens, MCF7, 168 h, read-out: ED50 (the source's name)), 0.0182 µg/mL (≈ 0.0335 µM); in the data set on A498, 0.00226 µg/mL (≈ 0.00416 µM); in the data set with HT-29 (Homo sapiens, HT-29, 168 h, read-out: ED50 (the source's name)) it was 0.0128 µg/mL (≈ 0.0235 µM); in the data set on PC-3, 0.0502 µg/mL (≈ 0.0924 µM); in the data set on MIA PaCa-2 it was 0.00262 µg/mL (≈ 0.00482 µM).
